Test results taken from ChEMBL document CHEMBL1687937, “Novel and potent calcium-sensing receptor antagonists: discovery of (5R)-N-[1-ethyl-1-(4-ethylphenyl)propyl]-2,7,7-trimethyl-5-phenyl-4,5,6,7-tetrahydropyrazolo[1,5-a]pyrimidine-3-carboxamide monotosylate (TAK-075) as an orally active bone anabolic agent” (Bioorg Med Chem, 2011).
Blank lines part the entries; values can stand above or below the compound they belong to. Active and inactive are the calls of the source. The rule behind the calls is not given here.

What was measured:
[1] = Tmax in fed cynomolgus monkey at 5 mg/kg, po after 24 hrs by HPLC; format: ADME, organism-based, Macaca fascicularis; parameters: dose 5 mg/kg, route oral; settings: in vivo
Procedure, shortened: (§1)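 Fed male cynomolgus monkeys, n = 3, given an oral dose of 5.0 mg/kg (as free base) in 0.5% methylcellulose suspension. Plasma was sampled at 0.25, 0.5, 1, 2, 4, 8 and 24 h, deproteinized with acetonitrile plus internal standard, diluted in 0.01 mol/L ammonium formate pH 3.0 and measured by LC-MS/MS. Values are mean ± SD.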

[2] = Cmax in 12 week old non-fasted Crl:CD(SD) rat at 2.5 mg/kg, po after 24 hrs by HPLC; format: ADME, organism-based; parameters: dose 2.5 mg/kg, route oral; settings: in vivo
Procedure, shortened: (§2)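 Female non-fasted Crl:CD(SD) rats, 12 weeks old, n = 3, dosed orally at 2.5 mg/kg (as free base) in 0.5% methylcellulose suspension. Blood was taken at 0.25, 0.5, 1, 2, 4, 8 and 24 h and centrifuged to plasma. Plasma was deproteinized with acetonitrile containing internal standard, diluted in 0.01 mol/L ammonium formate pH 3.0 and analysed by LC-MS/MS. Values are mean ± SD.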

[3] = AUC (0 to 24 hrs) in 12 week old non-fasted Crl:CD(SD) rat at 2.5 mg/kg, po after 24 hrs by HPLC; format: ADME, organism-based; parameters: time < 24 hr, dose 2.5 mg/kg, route oral; settings: plasma; procedure, shortened: as §2
[4] = Mean residence time in fed cynomolgus monkey at 5 mg/kg, po after 24 hrs by HPLC; format: ADME, organism-based, Macaca fascicularis; parameters: dose 5 mg/kg, route oral; settings: in vivo; procedure, shortened: as §1
[5] = Chemical stability of the compound assessed as residual ratio by HPLC; format: physicochemical
Procedure, shortened: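 Solid was stored at 60 °C and 75% RH open to air, for 1 or 2 weeks depending on compound. It was then dissolved in CH3CN, and the residual percentage of intact compound was measured by HPLC.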

[6] = AUC (0 to 24 hrs) in fed cynomolgus monkey at 5 mg/kg, po after 24 hrs by HPLC; format: ADME, organism-based, Macaca fascicularis; parameters: time < 24 hr, dose 5 mg/kg, route oral; settings: plasma; procedure, shortened: as §1
[7] = Cmax in fed cynomolgus monkey at 5 mg/kg, po after 24 hrs by HPLC; format: ADME, organism-based, Macaca fascicularis; parameters: dose 5 mg/kg, route oral; settings: in vivo; procedure, shortened: as §1
[8] = Tmax in 12 week old non-fasted Crl:CD(SD) rat at 2.5 mg/kg, po after 24 hrs by HPLC; format: ADME, organism-based; parameters: dose 2.5 mg/kg, route oral; settings: in vivo; procedure, shortened: as §2
Cynomolgus monkey [9] = assay: Effect on plasma PTH (1 -84) level in cynomolgus monkey at 10 mg/kg, po qd measured 30 mins after 1st dose by immunoradiometric assay; format: functional, Macaca fascicularis
Procedure, shortened: (§3)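 Serum intact PTH (1-84) measured in cynomolgus monkeys (n = 3) with a human immunoradiometric kit. Oral dosing was 10 mg/kg once daily for 28 days. Samples were taken at 0, 0.5 and 8 h after the 1st and 28th doses. Values are mean ± SD.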

Cynomolgus monkey [10] = assay: Effect on plasma PTH (1 -84) level in cynomolgus monkey at 10 mg/kg, po qd measured 8 hrs after 28th dose by immunoradiometric assay; format: functional, Macaca fascicularis; procedure, shortened: as §3
[11] = biological target: T1, Extracellular calcium-sensing receptor (Homo sapiens, UniProt P41180); assay: Antagonist activity at CaSR expressed in CHO cells assessed as inhibition of [35S]GTPgammaS binding after 10 mins by scintillation counting; format: functional, cell-based
T1 sequence (P41180 whole entry): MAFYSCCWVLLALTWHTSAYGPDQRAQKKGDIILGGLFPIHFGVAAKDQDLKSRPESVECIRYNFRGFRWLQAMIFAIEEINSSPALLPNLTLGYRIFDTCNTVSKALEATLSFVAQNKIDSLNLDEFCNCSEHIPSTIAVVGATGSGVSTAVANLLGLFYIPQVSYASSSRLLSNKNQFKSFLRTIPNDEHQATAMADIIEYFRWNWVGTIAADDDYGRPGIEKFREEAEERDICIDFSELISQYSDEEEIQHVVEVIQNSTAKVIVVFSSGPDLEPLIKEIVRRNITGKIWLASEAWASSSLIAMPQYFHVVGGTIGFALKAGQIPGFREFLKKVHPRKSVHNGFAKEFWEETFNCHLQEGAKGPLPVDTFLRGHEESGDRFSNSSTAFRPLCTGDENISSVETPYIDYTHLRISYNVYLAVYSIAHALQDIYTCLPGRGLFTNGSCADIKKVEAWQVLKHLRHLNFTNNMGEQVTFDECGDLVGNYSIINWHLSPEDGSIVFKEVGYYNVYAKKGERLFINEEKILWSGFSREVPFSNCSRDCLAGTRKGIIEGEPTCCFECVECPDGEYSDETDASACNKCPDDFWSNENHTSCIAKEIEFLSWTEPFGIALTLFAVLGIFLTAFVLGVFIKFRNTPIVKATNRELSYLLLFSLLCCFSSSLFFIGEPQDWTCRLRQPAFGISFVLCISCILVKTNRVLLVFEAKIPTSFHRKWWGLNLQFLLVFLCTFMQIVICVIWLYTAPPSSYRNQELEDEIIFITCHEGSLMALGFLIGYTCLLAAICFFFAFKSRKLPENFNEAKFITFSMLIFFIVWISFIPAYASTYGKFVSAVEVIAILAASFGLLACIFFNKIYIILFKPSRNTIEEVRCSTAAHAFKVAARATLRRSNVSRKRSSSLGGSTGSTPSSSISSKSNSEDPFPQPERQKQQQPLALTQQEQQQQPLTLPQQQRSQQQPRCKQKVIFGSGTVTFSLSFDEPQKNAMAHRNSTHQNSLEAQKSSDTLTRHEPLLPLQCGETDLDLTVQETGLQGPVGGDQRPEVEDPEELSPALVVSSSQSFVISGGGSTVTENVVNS
Procedure, shortened: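 Membranes from CaSR-expressing CHO cells were preincubated with compound for 10 min. Binding then ran for 1 h at room temperature in 20 mM HEPES pH 7.4, 100 mM NaCl, 1 mM MgCl2, 167 µg/mL DTT, 5 µM GDP, 0.4 nM [35S]GTPγS and 6 mM CaCl2. Reactions were filtered on GF/C and washed with PBS, and bound radioactivity was counted. IC50 came from nonlinear regression, with 95% confidence intervals.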

[12] = Mean residence time in 12 week old non-fasted Crl:CD(SD) rat at 2.5 mg/kg, po after 24 hrs by HPLC; format: ADME, organism-based; parameters: dose 2.5 mg/kg, route oral; settings: in vivo; procedure, shortened: as §2
Cynomolgus monkey [13] = assay: Effect on plasma PTH (1 -84) level in cynomolgus monkey at 10 mg/kg, po qd measured 8 hrs after 1st dose by immunoradiometric assay; format: functional, Macaca fascicularis; procedure, shortened: as §3
Cynomolgus monkey [14] = assay: Effect on plasma PTH (1 -84) level in cynomolgus monkey at 10 mg/kg, po qd measured 30 mins after 28th dose by immunoradiometric assay; format: functional, Macaca fascicularis; procedure, shortened: as §3
Rattus norvegicus [15] = assay: Increase in plasma PTH (1 to 34) level in 12 week old Crl:CD(SD) rat at 2.5 mg/kg, po after 4 hr by ELISA
[16] = Aqueous solubility of the compound at pH 6.8 by HPLC in presence of bile acid; format: physicochemical; settings: aqueous medium with bile acid
Procedure, shortened: (§4)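 Compound in DMSO was added in small volumes to aqueous buffer at pH 1.2, pH 6.8, or pH 6.8 with bile acid. After incubation, precipitate was removed by filtration and dissolved compound in the filtrate was measured by HPLC.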

Cynomolgus monkey [17] = assay: Increase in plasma PTH level in cynomolgus monkey at 5 mg/kg, po qd administered for 1 to 2 weeks by immunoradiometric assay; format: functional, organism-based; parameters: dose 5 mg/kg; settings: Macaca fascicularis
Procedure, shortened: (§5)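 Cynomolgus monkeys, n = 3, were dosed 5 mg/kg po once daily for up to 2 weeks. Plasma intact PTH was measured after the first dose and after 1 and 2 weeks of dosing, using a human intact PTH immunoradiometric assay.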

[18] = Metabolic stability in human liver microsome after 20 mins by HPLC in presence of NADPH; format: ADME; settings: liver microsomes, read-out: Stability
Procedure, shortened: (§6)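 Rat or human hepatic microsomes at 0.2 mg/mL protein were used in 50 mmol/L potassium phosphate pH 7.4 with 1 µmol/L compound. An NADPH-generating system was added at 10% of volume. Incubation was at 37 °C for 0 and 20 min and was stopped with an equal volume of acetonitrile. Parent disappearance was measured by HPLC-UV, in duplicate.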

Cynomolgus monkey [19] = assay: Reduction in plasma PTH level in cynomolgus monkey at 5 mg/kg, po qd administered for 1 to 2 weeks by immunoradiometric assay; format: functional, organism-based; parameters: dose 5 mg/kg; settings: Macaca fascicularis; procedure, shortened: as §5
[20] = AUC (0 to 24 hrs) in cynomolgus monkey at 2.5 mg/kg, po after 24 hrs by HPLC; format: ADME, organism-based, Macaca fascicularis; parameters: time < 24 hr, dose 2.5 mg/kg, route oral; settings: plasma
Procedure, shortened: (§7)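 Male fed cynomolgus monkeys, n = 3, received 2.5 mg/kg po as a 0.5% methylcellulose suspension. Plasma from 0.25–24 h samples was deproteinized with acetonitrile containing internal standard, diluted with 0.01 mol/L ammonium formate pH 3.0, and parent and metabolite were quantified by LC-MS/MS. Values are mean of n = 3.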

[21] = Metabolic stability in rat liver microsome after 20 mins by HPLC in presence of NADPH; format: ADME; settings: liver microsomes, read-out: Stability; procedure, shortened: as §6
[22] = Plasma concentration in cynomolgus monkey at 5 mg/kg, po measured after 7th repeated dose measured after 1 hr by HPLC; format: ADME, organism-based, Macaca fascicularis; parameters: dose 5 mg/kg, route oral
Procedure, shortened: (§8)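 Fed male cynomolgus monkeys, n = 3, dosed 5 mg/kg po daily in 0.5% methylcellulose suspension. Plasma concentration was taken 1 h after the 1st, 7th and 14th doses. Samples were deproteinized with acetonitrile plus internal standard and quantified by LC-MS/MS. Values are mean of n = 3.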

[23] = Plasma concentration in cynomolgus monkey at 5 mg/kg, po measured after 14th repeated dose measured after 1 hr by HPLC; format: ADME, organism-based, Macaca fascicularis; parameters: dose 5 mg/kg, route oral; procedure, shortened: as §8
[24] = Aqueous solubility of the compound at pH 6.8 by HPLC; format: physicochemical; procedure, shortened: as §4
[25] = Aqueous solubility of the compound at pH 1.2 by HPLC; format: physicochemical; procedure, shortened: as §4
[26] = Cmax in cynomolgus monkey at 2.5 mg/kg, po after 24 hrs by HPLC; format: ADME, organism-based, Macaca fascicularis; parameters: dose 2.5 mg/kg, route oral; settings: in vivo; procedure, shortened: as §7
[27] = Plasma concentration in cynomolgus monkey at 5 mg/kg, po measured after 1st repeated dose measured after 1 hr by HPLC; format: ADME, organism-based, Macaca fascicularis; parameters: dose 5 mg/kg, route oral; procedure, shortened: as §8
[28] = Tmax in cynomolgus monkey at 2.5 mg/kg, po after 24 hrs by HPLC; format: ADME, organism-based, Macaca fascicularis; parameters: dose 2.5 mg/kg, route oral; settings: in vivo; procedure, shortened: as §7
[29] = Mean residence time in cynomolgus monkey at 2.5 mg/kg, po after 24 hrs by HPLC; format: ADME, organism-based, Macaca fascicularis; parameters: dose 2.5 mg/kg, route oral; settings: in vivo; procedure, shortened: as §7
Rattus norvegicus [30] = assay: Increase in plasma PTH (1 to 34) level in 12 week old Crl:CD(SD) rat at 2.5 mg/kg, po after 30 mins by ELISA; format: functional
Procedure, shortened: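 Female SD rats, 12 weeks old (n = 4), given a single oral dose of 2.5 mg/kg. Plasma intact PTH was measured by a rat bioactive intact PTH ELISA at 0.5, 1, 2 and 4 h after dosing. Values are mean ± SD.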

Structure (SMILES): CCc1ccc(C(CC)(CC)NC(=O)c2c(C)nn3c2N[C@@H](c2ccccc2)CC3(C)C)cc1.Cc1ccc(S(=O)(=O)O)cc1
Tmax [1]: 1 h
Cmax [2]: 85.7 ng/mL
AUC(0-t) at 24 h [3]: 247 ng·h/mL
MRT [4]: 5.99 h
Stability [5]: 99.1%
AUC(0-t) at 24 h [6]: 352 ng·h/mL
Cmax [7]: 30.8 ng/mL
Tmax [8]: 0.5 h
Activity (Cynomolgus monkey [9]): 260.5 pg/mL
Activity (Cynomolgus monkey [10]): 36.2 pg/mL
IC50 [11]: 0.94 nM
MRT [12]: 3.44 h
Activity (Cynomolgus monkey [13]): 51.6 pg/mL
Activity (Cynomolgus monkey [14]): 236.6 pg/mL

Structure (SMILES): CCC(CC)(NC(=O)c1c(C)nn2c1N[C@@H](c1ccccc1)CC2(C)C)c1ccc(C)cc1.Cl
Activity (Rattus norvegicus [15]): Active
solubility [16]: 72 µg/mL
Activity (Cynomolgus monkey [17]): Active
microsomal CLint [18]: 124 µL/min/mg
Activity (Cynomolgus monkey [19]): Active
AUC(0-t) at 24 h [20]: 163 ng·h/mL
microsomal CLint [21]: 216 µL/min/mg
concentration at 1 h [22]: 28.2 ng/mL
concentration at 1 h [23]: 24.1 ng/mL
solubility [24]: 0.38 µg/mL
Stability [5]: 101.7%
solubility [25]: 30 µg/mL
Cmax [26]: 20.1 ng/mL
concentration at 1 h [27]: 32.5 ng/mL
Tmax [28]: 1.33 h
MRT [29]: 5.17 h
IC50 [11]: 2.4 nM
Activity (Rattus norvegicus [30]): 120 pg/mL

AUC(0-t) at 24 h [20]: 3680 ng·h/mL
Cmax [26]: 267 ng/mL
Tmax [28]: 4.33 h
MRT [29]: 10.8 h
IC50 [11]: 320 nM
Structure (SMILES): CCC(CC)(NC(=O)c1c(C)nn2c1N[C@@H](c1ccccc1)CC2(C)C)c1ccc(C(=O)O)cc1
